In ChEMBL document CHEMBL1157679, “Substituted aryl malonamates as new serine beta-lactamase substrates: structure-activity studies” (Bioorg Med Chem, 2010):

What was measured:
[1] = Ratio of Kcat to Km for beta-lactamase TEM-2
Outline: (§1)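 Steady-state kinetics in 100 mM MOPS, pH 7.5, 25 °C. Substrate stocks were made in DMSO and diluted into buffer to a final DMSO below 5%. Initial rates of enzyme-catalysed turnover were followed spectrophotometrically. Steady-state parameters were derived from these initial rates. Buffer hydrolysis of the substrates was measured separately as pseudo-first-order rate constants.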

[2] = Activity at beta-lactamase TEM-2 by spectrophotometry; outline: as §1
[3] = Inhibition of beta-lactamase TEM-2 assessed as inhibition of cephalothin turnover by spectrophotometry
Outline: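 TEM-2 enzyme (0.2 μM) was incubated with 3 mM inhibitor in 100 mM MOPS, pH 7.5, at 25 °C (DMSO below 5% final). Residual activity against 0.2 mM cephalothin was read spectrophotometrically over incubation time. Exponential fitting gave pseudo-first-order inactivation constants, which were converted to second-order rate constants.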

CO[C@@H](C(=O)NCc1ccccc1)C(=O)Oc1cccc(C(=O)O)c1
kcat/Km [1]: < 6 M⁻¹ s⁻¹

O=C(O)c1cccc(OC(=O)C2Cc3ccccc3N(Cc3ccccc3)C2=O)c1 (centres undefined)
kcat/Km [1]: < 0.9 M⁻¹ s⁻¹

C[C@H](C(=O)NCc1ccccc1)C(=O)Oc1cccc(C(=O)O)c1
Km [2]: > 200 µM
kcat [2]: > 7.2 ×10⁻⁴ /s
kcat/Km [1]: 3.6 M⁻¹ s⁻¹

O=C(CP(=O)(O)Oc1cccc(C(=O)O)c1)NCc1ccccc1
kcat/Km [3]: < 1 M⁻¹ s⁻¹

O=C(CC(=O)N(Cc1ccccc1)Cc1ccccc1)Oc1cccc(C(=O)O)c1
Km [2]: 1800 µM
kcat [2]: 0.21 s⁻¹
kcat/Km [1]: 1.2 ×10² /s/M

O=C(O)c1cccc(OC(=O)C2CCN(Cc3ccccc3)C2=O)c1 (centres undefined)
Km [2]: > 220 µM
kcat [2]: > 1.1 ×10⁻⁴ /s
kcat/Km [1]: 0.54 M⁻¹ s⁻¹

O=C(CC(=O)Oc1cccc(C(=O)O)c1)NCc1ccccc1
Km [2]: 1.42 µM
kcat [2]: 28 s⁻¹
kcat/Km [1]: 1.95 ×10⁴ /s/M

O=C(O)c1cccc(OC(=O)C(Cc2ccccc2)C(=O)NCc2ccccc2)c1 (centres undefined)
Km [2]: > 200 µM
kcat [2]: > 9.4 ×10⁻⁴ /s
kcat/Km [1]: 4.7 M⁻¹ s⁻¹

CN(Cc1ccccc1)C(=O)CC(=O)Oc1cccc(C(=O)O)c1
kcat/Km [1]: < 0.2 M⁻¹ s⁻¹
